Source: PubChem BioAssay
Rows were chosen to be rich in hits. Some 2.9% of all compounds tested hit in one or more screens of this group.
CendR NRP1 mod: modulators of CendR peptide binding to NRP-1, primary screen, biochemical, fluorescence polarization, uHTS | hit rate 0.85% among 360,000 | FAM-RPARPAR peptide binding to NRP-1 | Neuropilin-1 (Homo sapiens), O14786 | inhibition, % at 25 µM;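 active = inhibition or corrected inhibition above about 18%, plus a signal ratio from 0.5 to 1.5, limit read from the data, passing the limit was not always enough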
CaV13 FRET inh: Disruptors of the CACNA1D IQ motif to Ca2+-dependent inactivation inhibitor domain association, primary screening, Förster resonance energy transfer in intact living …; hit rate 0.098% among 340,000; HEK cells, CFP/YFP FRET ICDI-IQ, plate reader, 10 min; percent FRET-ratio fall versus neutral wells; inhibition, % at 12.3 µM;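 active = mean replicate inhibition of at least 30% and at least 1% of replicates passing that level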;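 also: 0% = median of the neutral control wells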
ADAM17 inh: ADAM17 inhibitors, primary screen, biochemical, QFRET. Disintegrin and metalloproteinase domain-containing protein 17 (Homo sapiens), P78536. recombinant ADAM17, EDANS/DABCYL FRET peptide cleavage. inhibition, % at 6.95 µM. hit rate 0.83% among 370,000;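 active = inhibition above the mean of compounds lying between control limits plus 3 SD, set per campaign, cut at about 8.5% in these data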;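 also: 0% = DMSO-only wells as the low control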
FAS TE block: FAS thioesterase domain inhibitors, primary screen, biochemical, fluorescence intensity, uHTS | inhibition, % at 15 µM | AID 602261, 2012 | Fatty acid synthase (Homo sapiens), P49327 | hit rate 0.67% among 360,000 | recombinant FAS-TE, OMFH fluorogenic substrate, fluorescence endpoint;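 active = compounds whose normalised, plate-corrected inhibition of enzyme fluorescence in the single-dose primary screen is 50% or more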;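 also: 0% = DMSO with enzyme and 100% = substrate without enzyme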
ADAM10 inh: human ADAM10 inhibitors, primary screen, biochemical, QFRET, HTS. Disintegrin and metalloproteinase domain-containing protein 10 (Homo sapiens), O14672. recombinant ADAM10, EDANS/DABCYL FRET peptide cleavage, 3 h. inhibition, % at 7 µM. hit rate 0.62% among 370,000. AID 720582, 2013;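 active = inhibition above a per-campaign cutoff equal to the mean of compounds falling between control-based bounds plus 3 SD, cut at about 20% in these data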;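 also: 0% = DMSO wells while the 100% control is not disclosed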
Target sequence (O14672 214-748 limits assumed): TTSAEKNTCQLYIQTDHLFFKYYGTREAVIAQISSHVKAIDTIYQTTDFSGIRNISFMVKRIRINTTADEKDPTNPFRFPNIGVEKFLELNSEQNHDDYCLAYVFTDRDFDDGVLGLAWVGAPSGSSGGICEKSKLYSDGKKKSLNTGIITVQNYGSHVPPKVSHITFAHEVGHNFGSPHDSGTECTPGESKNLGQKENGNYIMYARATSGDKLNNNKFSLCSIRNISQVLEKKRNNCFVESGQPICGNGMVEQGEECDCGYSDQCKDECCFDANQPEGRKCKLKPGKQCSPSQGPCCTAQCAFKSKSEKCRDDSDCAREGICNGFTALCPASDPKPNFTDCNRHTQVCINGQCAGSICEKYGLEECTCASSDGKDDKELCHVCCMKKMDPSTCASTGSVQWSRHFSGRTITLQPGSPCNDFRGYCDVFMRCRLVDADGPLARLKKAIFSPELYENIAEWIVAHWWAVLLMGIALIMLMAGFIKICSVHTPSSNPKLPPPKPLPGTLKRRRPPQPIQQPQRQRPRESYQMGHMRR
Arrestin-AP2 inh: inhibitors of beta-arrestin/AP2 binding, primary screen, biochemical, GPCR trafficking, flow cytometry | hit rate 0.31% among 340,000 | inhibition, % at 10 µM | FITC-arrestin peptide / GST-AP2 beads; AP2 beta2 appendage carries R879A mutation | AID 504490, 2011;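 active = inhibition above a set limit, near 3 SD of compounds lacking own fluorescence, cut at about 54% in these data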;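 also: plate controls were DMSO wells for no effect and 5 µM unlabelled arrestin peptide for full effect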
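system = GST-tagged AP2 beta2-adaptin appendage (R879A) on 4 µm glutathione beads | reagent = FITC-labelled arrestin peptide probe, 50 nM final | schedule = compound with beads 12 min RT, then probe 1 h RT | signal = HyperCyt-sampled flow cytometry, FL1 channel, ex 488/em 535 nm | read-out = percent response from loss of bead-bound FITC fluorescence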
An asterisk follows results filed as active; i = inactive; · = no result given.

SMILES | CendR NRP1 mod | CaV13 FRET inh | ADAM17 inh | FAS TE block | ADAM10 inh | Arrestin-AP2 inh
C=CCN1c2ccccc2[C@]23C[C@@H](C(=O)OC)N(C(=O)c4ccco4)C2=NC(C(=O)OC)=C(C(=O)OC)[C@H]13 | 20 | -6 | -2 | 2 | -3 | 6
C[C@@H]1CN([C@@H](C)CO)C(=O)CCCn2nncc2CO[C@@H]1CN(C)S(=O)(=O)c1ccccc1 | -1 | -9 | 1 | -7 | -7 | ·
Cc1cc(C)nc(NS(=O)(=O)c2ccc(NC(=O)COc3ccccc3F)cc2)n1 | -12 | -3 | -9 | -2 | -10 | 4
COc1ccc(C2(C(=O)NC3CCCCC3)CCOCC2)cc1OC | 24* | -2 | 3 | -7 | 5 | 2
Cc1ccc(S(=O)(=O)N(C)c2cccc3c2S(=O)(=O)N([C@H](C)c2ccccc2)C[C@@H](COCc2ccccc2)O3)cc1 | · | -9 | 3 | · | 11 | ·
CCOc1ccc(-n2c(SCC(=O)Nc3ccc(S(=O)(=O)Nc4cc(C)nc(C)n4)cc3)nnc2-c2ccc(C)cc2)cc1 | · | · | 3 | · | 4 | ·
COc1ccc(C(C)C)cc1-c1cc(C(=O)NCc2cccc(C(F)(F)F)c2)[nH]n1 | 21* | -5 | 1 | 16 | 1 | ·
COc1ccc(N2C(=O)c3ccccc3NC(=O)C2C(=O)NCc2ccco2)cc1 (stereo not given) | -3 | -6 | 1 | · | -27 | ·
CC(NS(=O)(=O)c1ccc2[nH]c(=O)[nH]c2c1)c1ccc(F)cc1 (stereo not given) | 0 | -7 | 0 | -3 | -7 | ·
Cc1ccc(NCC(=O)N/N=C/c2cccc(Oc3ccccc3)c2)cc1 | 41* | -4 | 0 | 19 | 0 | -1
COc1ccc(CN2c3ccccc3C(=O)CS2(=O)=O)cc1OC | · | -4 | 1 | · | 1 | ·
CC(C)(C)NS(=O)(=O)c1ccc(NC(=O)Cc2ccccc2[N+](=O)[O-])cc1 | 2 | -4 | 0 | -6 | -6 | 12
O=C1N/C(=N/O)S/C1=C/c1cccc([N+](=O)[O-])c1 | 4 | -1 | -2 | 0 | 2 | 5
O=C(CN1CCCc2ccccc21)NCc1ccccc1F | · | · | -4 | · | -13 | ·
COCC(C)n1c(SCC(=O)Nc2ccc3c(c2)OCCO3)nc2ccccc2c1=O (stereo not given) | 22* | -2 | -2 | 5 | -10 | -2
CCCCN1CC[C@H]2C=CC[C@@H](C(=O)Nc3ccccc3)[C@H]2C1=O | 32* | -10 | -2 | -7 | -2 | 9
CCc1nc(Nc2cc(OC)ccc2OC)c2oc3ccccc3c2n1 | 25* | -2 | -1 | 4 | -20 | -11
OCc1ccccc1-c1cnc2sc(NCc3ccc(F)cc3)nn12 | -10 | -6 | 1 | 2 | -2 | ·
CCOC(=O)C(NC(=O)CC(C)C)(Nc1sc(C)c(CC)c1C#N)C(F)(F)F (stereo not given) | 24* | -5 | 2 | 14 | 3 | -3
Cc1ccc(S(=O)(=O)/N=C2\C=C(Nc3ccc(O)cc3)C(=O)c3ccccc32)cc1 | 10 | · | · | 41 | · | -1
Cc1cc2cc(CNC(=O)c3ccc(S(=O)(=O)N4CCOCC4)cc3)ccc2n1C | 28* | 0 | -2 | -6 | -20 | 21
O=C1C=CC(=O)N1c1ccc2c(c1)C(NC(=O)C(F)(F)F)c1ccccc1-2 (stereo not given) | -4 | -6 | -3 | 17 | -7 | 9
CC(C)CN(C(=O)COC(=O)C1c2ccccc2Oc2ccccc21)C1CCS(=O)(=O)C1 (stereo not given) | 24* | -3 | -13 | 14 | -28 | 3
COc1cc(C(=O)n2nc(C)cc2C)ccc1O | 33* | · | -1 | -13 | -3 | 7
